Published values from different studies.
Compare with care: the assays were run in different laboratories.

Cc1ncsc1-c1ccc([C@H](CC(=O)NCCOCCOCCOCCOCCOCCC(=O)N2CCC(Nc3cc(C(=O)NC[C@H](O)CN4CCc5ccccc5C4)ncn3)CC2)NC(=O)[C@@H]2C[C@@H](O)CN2C(=O)[C@@H](NC(=O)C2(F)CC2)C(C)(C)C)cc1 has a concentration of over 200 nM (male Swiss mouse, plasma; intraperitoneal, 50 mg/kg, 8 h, single dose).
The half-life of CC(C)=CCC[C@](C)(O[C@@H]1O[C@H](CO)[C@@H](O)[C@H](O)[C@H]1O)[C@H]1CC[C@]2(C)[C@@H]1[C@H](O)C[C@@H]1[C@@]3(C)CC[C@H](O)C(C)(C)[C@@H]3CC[C@]12C is reported as 14 h (mouse, plasma; oral, 10 mg/kg).
With CC(C)CC(=O)OC[C@H]1O[C@@](C#N)(c2ccc3c(N)ncnn23)[C@H](O)[C@@H]1O the hepatocyte CLint was over 318 µL/min/10⁶ cells (metabolic stability; dog, hepatocytes; 5 µM).
For Cc1[nH]c(C)c(S(=O)(=O)Nc2ccc(S(F)(F)(F)(F)F)cc2)c1C(=O)N1CCC(F)(F)C1, the half-life was 2.64 h (mouse, plasma; intraperitoneal, 40 mg/kg).
For CC(C)[C@]12O[C@H]1[C@@H]1O[C@]13[C@]1(O[C@H]1C[C@H]1C4=C(CC[C@@]13C)C(=O)OC4)[C@@H]2O, the half-life was 0.16 h (SCID mouse, plasma; intravenous, 0.6 mg/kg).
CN(C)C1(CNC(=O)c2ccc3c(c2)CCN3C(=O)c2ccccc2)CCOCC1 gave a concentration of 39 ng/g (male C57BL/6 mouse, brain; intraperitoneal, 50 mg/kg, 2 h).
The half-life of CCOC(=O)c1c(NC(=O)CNC(C)C)sc2c1CCCCC2 is reported as 2.06 h (male mouse, brain; intraperitoneal, 100 mg/kg, single dose).
COc1cc(C(=O)c2nc(-c3cccc4[nH]ccc34)c[nH]2)cc(OC)c1OC has a half-life of 0.95 h (male CD-1 mouse, plasma; intraperitoneal, 15 mg/kg).
